The source of these data is ChEMBL document CHEMBL1255223, “Structure-activity relationship study of first selective inhibitor of excitatory amino acid transporter subtype 1: 2-Amino-4-(4-methoxyphenyl)-7-(naphthalen-1-yl)-5-oxo-5,6,7,8-tetrahydro-4H-chromene-3-carbonitrile (UCPH-101)” (J Med Chem, 2010).

Calls of active or inactive are those of the source. No cut-off for these calls is given here. Where only a bound is given, the exact number is not on record here.

Data set [1] addresses T1, Excitatory amino acid transporter 3 (Homo sapiens) (UniProt P43005).
T1 sequence (whole entry): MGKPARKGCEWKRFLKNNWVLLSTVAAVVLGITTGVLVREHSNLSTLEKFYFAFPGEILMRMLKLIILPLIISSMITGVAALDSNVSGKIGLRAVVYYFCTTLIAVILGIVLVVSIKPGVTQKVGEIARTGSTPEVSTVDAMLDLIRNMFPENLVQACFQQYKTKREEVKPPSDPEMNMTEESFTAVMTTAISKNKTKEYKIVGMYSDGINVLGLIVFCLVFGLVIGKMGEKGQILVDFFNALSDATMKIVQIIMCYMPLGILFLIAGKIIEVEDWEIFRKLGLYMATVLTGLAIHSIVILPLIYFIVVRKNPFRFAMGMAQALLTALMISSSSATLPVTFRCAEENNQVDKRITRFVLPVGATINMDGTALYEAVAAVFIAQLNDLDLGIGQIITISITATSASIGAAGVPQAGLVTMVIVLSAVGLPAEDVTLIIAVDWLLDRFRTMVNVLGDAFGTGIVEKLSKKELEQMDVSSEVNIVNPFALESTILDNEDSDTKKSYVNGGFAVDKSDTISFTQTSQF
Put plainly: Inhibition of human EAAT3 expressed in HEK293 cells at 300 uM by [3H]D-Asp uptake assay. The data set is classed as cell-based. In a few lines: (§1)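 [3H]-D-Asp uptake was measured in HEK293 cell lines expressing EAAT2 or EAAT3. Each analogue was tested at the highest concentration possible for it (75, 100, 300 or 1000 μM) to assess inhibitory activity.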

Data set [2] has as its target Excitatory amino acid transporter 2 (Homo sapiens) (UniProt P43004). Kind of data set: Inhibition of human EAAT2 expressed in HEK293 cells at 300 uM by [3H]D-Asp uptake assay. Type of data set: cell-based. In a few lines:
as §1

For data set [3], the target named is Excitatory amino acid transporter 1 (Homo sapiens, UniProt P43003). Kind of data set: Inhibition of human EAAT1 expressed in HEK293 cells by [3H]D-Asp uptake assay. The data set is classed as cell-based. Conditions: for pIC50: hek293.
Chain of Excitatory amino acid transporter 1 (P43003 whole entry): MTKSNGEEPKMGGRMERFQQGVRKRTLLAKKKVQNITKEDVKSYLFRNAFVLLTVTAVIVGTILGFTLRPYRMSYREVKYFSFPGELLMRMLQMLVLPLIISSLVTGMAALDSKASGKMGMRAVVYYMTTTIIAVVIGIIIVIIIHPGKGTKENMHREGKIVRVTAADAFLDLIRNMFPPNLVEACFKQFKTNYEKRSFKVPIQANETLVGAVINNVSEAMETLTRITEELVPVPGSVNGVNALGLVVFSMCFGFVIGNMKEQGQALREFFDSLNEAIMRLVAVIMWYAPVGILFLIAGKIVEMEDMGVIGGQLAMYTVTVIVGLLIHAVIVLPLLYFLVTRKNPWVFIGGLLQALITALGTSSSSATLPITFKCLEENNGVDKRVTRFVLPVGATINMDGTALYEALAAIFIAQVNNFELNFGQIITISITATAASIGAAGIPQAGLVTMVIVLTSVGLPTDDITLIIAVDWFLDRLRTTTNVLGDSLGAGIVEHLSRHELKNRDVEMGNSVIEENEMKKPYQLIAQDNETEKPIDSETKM
Data set [4] deals with Excitatory amino acid transporter 2 (Homo sapiens) (UniProt P43004). Put plainly: Inhibition of human EAAT2 expressed in HEK293 cells at 100 uM by [3H]D-Asp uptake assay. The data set is classed as cell-based. In a few lines: as §1
Chain of Excitatory amino acid transporter 2 (Homo sapiens) (P43004 whole entry): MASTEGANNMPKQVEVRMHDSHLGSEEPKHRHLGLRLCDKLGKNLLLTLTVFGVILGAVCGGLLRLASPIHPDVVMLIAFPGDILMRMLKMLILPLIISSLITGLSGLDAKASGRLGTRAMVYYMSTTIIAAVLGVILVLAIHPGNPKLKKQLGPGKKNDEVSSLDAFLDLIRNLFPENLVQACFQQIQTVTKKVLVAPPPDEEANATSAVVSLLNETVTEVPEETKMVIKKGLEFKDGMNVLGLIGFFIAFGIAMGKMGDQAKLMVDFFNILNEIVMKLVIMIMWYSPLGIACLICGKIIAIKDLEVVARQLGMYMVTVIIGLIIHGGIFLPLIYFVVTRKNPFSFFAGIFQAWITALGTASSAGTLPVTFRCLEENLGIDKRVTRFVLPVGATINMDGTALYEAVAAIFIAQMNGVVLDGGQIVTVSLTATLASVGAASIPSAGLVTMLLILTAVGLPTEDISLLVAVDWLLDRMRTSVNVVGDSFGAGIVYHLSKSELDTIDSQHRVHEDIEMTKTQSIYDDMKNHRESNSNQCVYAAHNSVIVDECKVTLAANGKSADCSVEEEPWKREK
Data set [5] deals with T1, Excitatory amino acid transporter 3 (Homo sapiens). Put plainly: Inhibition of human EAAT3 expressed in HEK293 cells at 100 uM by [3H]D-Asp uptake assay. Type of data set: cell-based. In a few lines:
as §1

Data set [6] has as its target Excitatory amino acid transporter 2 (Homo sapiens) (UniProt P43004). Put plainly: Inhibition of human EAAT2 expressed in HEK293 cells at 75 uM by [3H]D-Asp uptake assay. Type of data set: cell-based. In a few lines:
as §1

The target in data set [7] is T1, Excitatory amino acid transporter 3 (Homo sapiens). Kind of data set: Inhibition of human EAAT3 expressed in HEK293 cells at 75 uM by [3H]D-Asp uptake assay. The data set is classed as cell-based. In a few lines: as §1
Data set [8] deals with Excitatory amino acid transporter 2 (Homo sapiens) (UniProt P43004). Kind of data set: Inhibition of human EAAT2 expressed in HEK293 cells at 1000 uM by [3H]D-Asp uptake assay. The data set is classed as cell-based. A digest of the protocol:
as §1

In data set [9] the target is T1, Excitatory amino acid transporter 3 (Homo sapiens). Put plainly: Inhibition of human EAAT3 expressed in HEK293 cells at 1000 uM by [3H]D-Asp uptake assay. Type of data set: cell-based. In a few lines:
as §1

In data set [10] the test system is Brain. Kind of data set: Drug level in Sprague-Dawley rat brain at 10 mg/kg. The data set is classed as ADME, organism-based. On the set-up: dose 10 mg/kg. The settings on record: in vivo. In a few lines: (§2)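 Male Sprague-Dawley rats (225 g at arrival) received an oral dose of 10 mg/kg, formulated in 100% PEG400 (5 mL/kg). Three groups (n = 3/group) were sampled at 0.5, 1 and 2 h for cardiac EDTA plasma (under isoflurane) and whole brain homogenized in 70% acetonitrile. UPLC-MS/MS quantitation used an internal standard, with a brain limit of quantification of 10 ng/g.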

The nature of data set [11]: Terminal half life in Sprague-Dawley rat at 10 mg/kg. The data set is classed as ADME, organism-based. Details: dose 10 mg/kg. The settings on record: in vivo, read-out: beta t1/2. In a few lines: as §2

In the case of `CC1CC(=O)C2=C(C1)OC(N)=C(C#N)C2c1ccc2c(c1)OCO2` (stereo unspecified), the inhibition entry in data set [1] and in [2] was “inactive” throughout. The IC50 in [3] (read-out: pIC50 (converted)) is above 316 µM.
As to `N#CC1=C(N)OC2=C(C(=O)CCC2)C1c1ccccc1F` (stereo unspecified), the inhibition entry in data set [1] and in data set [2] was “inactive” throughout. Also, the IC50 in data set [3] (read-out: pIC50 (converted)) is above 316 µM.
Turning to `N#CC1=C(N)OC2=C(C1)C(=O)CC(c1ccccc1)C2` (stereo unspecified), the inhibition entry in data set [1] and in [2] was “inactive” each time. The IC50 in data set [3] (read-out: pIC50 (converted)) was above 316 µM.
Take `CC1C(C#N)=C(N)OC2=C1C(=O)CC(c1ccccc1)C2` (stereo unspecified): the inhibition result in data set [1] and in data set [2] was “inactive” throughout.
`COC(=O)C1=C(N)OC2=C(C(=O)CC(c3ccccc3)C2)C1c1ccccc1` (stereo unspecified): the inhibition result in [1] and in data set [2] was “inactive” each time. For the same compound, the IC50 was above 300 µM in [3] (read-out: IC50) and above 316 µM in [3] (read-out: pIC50 (converted)).
On to `CC1C(C#N)=C(N)OC2=C1C(=O)CC(c1cccc3ccccc13)C2` (stereo unspecified), for which the inhibition result in data set [4] and in data set [5] was “inactive” throughout. Besides, the IC50 in data set [3] (read-out: IC50) was 0.43 µM; in data set [3] (read-out: pIC50 (converted)), 0.339 µM.
With `CC(C)(C)OC(=O)C1=C(N)OC2=C(C(=O)CC(c3ccccc3)C2)C1c1ccccc1` (stereo unspecified), the inhibition entry in data set [6] and in data set [7] was “inactive” each time. In addition, the IC50 in data set [3] (read-out: IC50) is above 75 µM; in data set [3] (read-out: pIC50 (converted)), above 158 µM.
Regarding `N#CC1=C(N)OC2=C(C(=O)N[C@H](c3ccccc3)C2)[C@@H]1c1ccccc1` (relative stereo), the inhibition result in data set [1] and in data set [2] was “inactive” each time. Also, the IC50 in data set [3] (read-out: IC50) is above 300 µM; in [3] (read-out: pIC50 (converted)), above 316 µM.
On to `N#CC1=C(N)OC2=C(C(=O)CC(c3ccccc3)C2)C1c1ccccc1` (stereo unspecified), for which the inhibition entry in data set [8] and in data set [9] was “inactive” throughout. Further, the IC50 in data set [3] (read-out: IC50) was 3.8 µM; in [3] (read-out: pIC50 (converted)) it was 6.31 µM.
As to `N#CC1=COC2=C(C(=O)CC(c3ccccc3)C2)C1c1ccccc1` (stereo unspecified), the inhibition entry in [4] and in [5] was “inactive” each time. The compound further displayed a pIC50 in data set [3] below 4. For the same compound, the IC50 in data set [3] (read-out: IC50) is above 100 µM.
Turning to `CC(=O)NC1=C(C#N)C(c2ccccc2)C2=C(CC(c3ccccc3)CC2=O)O1` (stereo unspecified), the inhibition entry in [4] and in [5] was “inactive” throughout. For the same compound, the pIC50 in [3] is below 4. Further, the IC50 in data set [3] (read-out: IC50) is above 100 µM.
Take `COc1ccc(C2C(C#N)=C(N)OC3=C2C(=O)CC(c2ccc4ccccc4c2)C3)cc1` (stereo unspecified): the inhibition result in data set [1] and in [2] was “inactive” each time. In data set [3] (read-out: IC50), the IC50 is 3.2 µM.
Turning to `N#CC1=C(N)OC2=C(C(=O)N[C@@H](c3ccccc3)C2)[C@@H]1c1ccccc1` (relative stereo), the inhibition result in data set [1] and in [2] was “inactive” throughout. For the same compound, the IC50 in data set [3] (read-out: IC50) is above 300 µM; in data set [3] (read-out: pIC50 (converted)), above 316 µM.
In the case of `NC1=CC(c2ccccc2)C2=C(CC(c3ccccc3)CC2=O)O1` (stereo unspecified), the inhibition result in [4] and in data set [5] was “inactive” in each case. The compound also came in with a negative-log IC50 (pIC50) in data set [3] below 4. In data set [3] (read-out: IC50), the IC50 is above 100 µM.
As for `COc1ccc(C2C(C#N)=C(N)OC3=C2C(=O)CC(c2cccc4ccccc24)C3)cc1` (stereo unspecified), the inhibition result in data set [1] and in [2] was “inactive” in each case. The Drug uptake in data set [10] was below 10 ng/g. The half-life in [11] was determined as 30 min.
Regarding `N#CC1=C(N)OC2=C(C(=O)O[C@H](c3ccccc3)C2)[C@@H]1c1ccccc1` (relative stereo), the inhibition entry in data set [1] and in data set [2] was “inactive” in each case. The IC50 is above 300 µM in data set [3] (read-out: IC50) and above 316 µM in data set [3] (read-out: pIC50 (converted)).
Take `N#CC1=C(N)OC2=C(C(=O)CC(c3ccccc3)C2)C1c1ccccc1F` (stereo unspecified): the inhibition entry in data set [4] and in data set [5] was “inactive” throughout.
On to `N#CC1=C(N)OC2=C(C(=O)O[C@@H](c3ccccc3)C2)[C@@H]1c1ccccc1` (relative stereo), for which the inhibition result in data set [1] and in data set [2] was “inactive” in each case. In addition, the IC50 in data set [3] (read-out: IC50) was above 300 µM; in [3] (read-out: pIC50 (converted)), above 316 µM.
As to `CCO/C=N/C1=C(C#N)C(c2ccccc2)C2=C(CC(c3ccccc3)CC2=O)O1` (stereo unspecified), the inhibition entry in [8] and in data set [9] was “inactive” in each case. This compound showed a pIC50 in data set [3] below 3. In addition, in [3] (read-out: IC50), the IC50 was above 1000 µM.
`COc1ccc(C2C(C#N)=C(N)OC3=C2C(=O)CC(Cc2ccccc2)C3)cc1` (stereo unspecified): the inhibition entry in data set [4] and in data set [5] was “inactive” in each case. Moreover, the values for the IC50 in data set [3] (read-out: IC50) and in data set [3] (read-out: pIC50 (converted)) were 5.1 µM and 4.79 µM, respectively.
With `NC(=O)C1=C(N)OC2=C(C(=O)CC(c3ccccc3)C2)C1c1ccccc1` (stereo unspecified), the inhibition entry in [4] and in data set [5] was “inactive” in each case. Besides, in data set [3], the pIC50 is listed as below 4. Besides, the IC50 in data set [3] (read-out: IC50) was above 100 µM.
